Test results published in paper PMC11252475 (Acta Pharmaceutica Sinica. B, 2024).

Columns and labels:
rats [1] = experiment: Cutaneous trunci pinprick model; assay type: in vivo, rat; conditions: 62.3 mmol/L, subcutaneous
Summary of the method: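 Male SD rats under 1%–3% isoflurane had about 6 cm × 6 cm of back shaved, swabbed with alcohol and split into four areas. Test compound (62.3 mmol/L) was given by s.c. infiltration. Pinprick scored 1 for no response and 0 for response. Duration ran from onset to expiration, expressed as mean-score MPE. Effective block was ≥50% MPE; complete block was 100% MPE.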

rats [2] = experiment: Sciatic nerve block model; assay type: in vivo, rat; conditions: 62.3 mmol/L near sciatic nerve
Summary of the method: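 Test compound (62.3 mmol/L) was injected near the sciatic nerve. Hind limbs were tested every 30 min until back to pre-test baseline. Sensory: paw withdrawal latency on a 55 °C hotplate, timed by stopwatch. Motor: extensor postural thrust in grams on a digital balance. Recovery was 50% of baseline.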

rats [3] = experiment: Gingival incision pain model; assay type: in vivo, rat
Summary of the method: (§1)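 Oral pain models in rats under 1%–3% isoflurane, with test compound given as local anesthetic. Food intake and body-weight change were measured on a precision balance over 24 h. Facial grooming was video-recorded for 1 h after dosing.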

in vitro [4] = assay type: in vitro ADME; conditions: rat, microsomes, pH 7.4
rats [5] = experiment: Plantar incisional pain model; assay type: in vivo, rat; conditions: 0.2 mL near incision
Summary of the method: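 Rats with a plantar incision received test compound or saline, 0.2 mL, near the incision. Local anesthesia was assessed by von Frey stimulation of the lateral sole.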

hERG channel = hERG channel (Homo sapiens, UniProt Q12809); experiment: hERG potassium current inhibition; assay type: cell-based
Chain of hERG channel (Q12809 whole entry): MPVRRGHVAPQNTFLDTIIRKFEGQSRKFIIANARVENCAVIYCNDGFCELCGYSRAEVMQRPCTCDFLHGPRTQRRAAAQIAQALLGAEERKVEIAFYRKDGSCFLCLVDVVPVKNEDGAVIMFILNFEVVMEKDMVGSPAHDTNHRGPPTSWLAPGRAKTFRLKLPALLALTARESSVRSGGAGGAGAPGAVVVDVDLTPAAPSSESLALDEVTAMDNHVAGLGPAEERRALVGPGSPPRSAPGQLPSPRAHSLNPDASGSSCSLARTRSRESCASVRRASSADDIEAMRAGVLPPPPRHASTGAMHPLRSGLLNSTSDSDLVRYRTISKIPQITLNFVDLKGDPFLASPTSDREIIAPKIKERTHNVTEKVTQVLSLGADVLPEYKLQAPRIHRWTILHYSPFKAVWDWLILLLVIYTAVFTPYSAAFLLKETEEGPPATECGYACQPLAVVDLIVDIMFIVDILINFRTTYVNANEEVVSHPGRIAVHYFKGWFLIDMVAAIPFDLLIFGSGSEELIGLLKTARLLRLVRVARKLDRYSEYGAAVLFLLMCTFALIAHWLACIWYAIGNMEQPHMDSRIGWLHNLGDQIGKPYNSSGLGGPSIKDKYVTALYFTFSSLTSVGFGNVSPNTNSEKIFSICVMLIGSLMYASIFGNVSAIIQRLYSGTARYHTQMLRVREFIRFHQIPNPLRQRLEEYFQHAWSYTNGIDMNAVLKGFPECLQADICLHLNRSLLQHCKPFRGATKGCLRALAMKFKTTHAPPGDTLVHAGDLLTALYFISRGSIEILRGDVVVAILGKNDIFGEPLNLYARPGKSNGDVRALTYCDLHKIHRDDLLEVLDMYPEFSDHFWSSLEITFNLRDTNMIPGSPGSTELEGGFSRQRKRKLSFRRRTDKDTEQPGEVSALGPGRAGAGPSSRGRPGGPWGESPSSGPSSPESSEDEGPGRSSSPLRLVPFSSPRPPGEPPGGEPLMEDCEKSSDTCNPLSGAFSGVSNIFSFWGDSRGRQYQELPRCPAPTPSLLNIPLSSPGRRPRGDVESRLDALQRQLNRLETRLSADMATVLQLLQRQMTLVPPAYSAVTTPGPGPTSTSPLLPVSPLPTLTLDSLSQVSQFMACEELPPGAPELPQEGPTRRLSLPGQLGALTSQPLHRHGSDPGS

IL-1β, IL-6, TNFα = experiment: LPS-induced inflammatory factor expression; assay type: cell-based, rat; conditions: LPS 24 h, DRG neurons and PC12 cells; similar to LD, stronger than AT
[6] = Systemic toxicity, intravenous; conditions: ICR, mouse, in vivo
rats [7] = experiment: Dental pulp injury pain model; assay type: in vivo, rat; conditions: compared with AT
Summary of the method: as §1

rats [8] = experiment: Tooth extraction pain model; assay type: in vivo, rat
Summary of the method: as §1

NaV1.5 = NaV1.5 (Homo sapiens, UniProt Q14524); experiment: Cell membrane chromatography; assay type: binding; conditions: capacity factor k′; reflects potential cardiac toxicity; k′ < 0 labeled as 0
Chain of NaV1.5 (Q14524 whole entry): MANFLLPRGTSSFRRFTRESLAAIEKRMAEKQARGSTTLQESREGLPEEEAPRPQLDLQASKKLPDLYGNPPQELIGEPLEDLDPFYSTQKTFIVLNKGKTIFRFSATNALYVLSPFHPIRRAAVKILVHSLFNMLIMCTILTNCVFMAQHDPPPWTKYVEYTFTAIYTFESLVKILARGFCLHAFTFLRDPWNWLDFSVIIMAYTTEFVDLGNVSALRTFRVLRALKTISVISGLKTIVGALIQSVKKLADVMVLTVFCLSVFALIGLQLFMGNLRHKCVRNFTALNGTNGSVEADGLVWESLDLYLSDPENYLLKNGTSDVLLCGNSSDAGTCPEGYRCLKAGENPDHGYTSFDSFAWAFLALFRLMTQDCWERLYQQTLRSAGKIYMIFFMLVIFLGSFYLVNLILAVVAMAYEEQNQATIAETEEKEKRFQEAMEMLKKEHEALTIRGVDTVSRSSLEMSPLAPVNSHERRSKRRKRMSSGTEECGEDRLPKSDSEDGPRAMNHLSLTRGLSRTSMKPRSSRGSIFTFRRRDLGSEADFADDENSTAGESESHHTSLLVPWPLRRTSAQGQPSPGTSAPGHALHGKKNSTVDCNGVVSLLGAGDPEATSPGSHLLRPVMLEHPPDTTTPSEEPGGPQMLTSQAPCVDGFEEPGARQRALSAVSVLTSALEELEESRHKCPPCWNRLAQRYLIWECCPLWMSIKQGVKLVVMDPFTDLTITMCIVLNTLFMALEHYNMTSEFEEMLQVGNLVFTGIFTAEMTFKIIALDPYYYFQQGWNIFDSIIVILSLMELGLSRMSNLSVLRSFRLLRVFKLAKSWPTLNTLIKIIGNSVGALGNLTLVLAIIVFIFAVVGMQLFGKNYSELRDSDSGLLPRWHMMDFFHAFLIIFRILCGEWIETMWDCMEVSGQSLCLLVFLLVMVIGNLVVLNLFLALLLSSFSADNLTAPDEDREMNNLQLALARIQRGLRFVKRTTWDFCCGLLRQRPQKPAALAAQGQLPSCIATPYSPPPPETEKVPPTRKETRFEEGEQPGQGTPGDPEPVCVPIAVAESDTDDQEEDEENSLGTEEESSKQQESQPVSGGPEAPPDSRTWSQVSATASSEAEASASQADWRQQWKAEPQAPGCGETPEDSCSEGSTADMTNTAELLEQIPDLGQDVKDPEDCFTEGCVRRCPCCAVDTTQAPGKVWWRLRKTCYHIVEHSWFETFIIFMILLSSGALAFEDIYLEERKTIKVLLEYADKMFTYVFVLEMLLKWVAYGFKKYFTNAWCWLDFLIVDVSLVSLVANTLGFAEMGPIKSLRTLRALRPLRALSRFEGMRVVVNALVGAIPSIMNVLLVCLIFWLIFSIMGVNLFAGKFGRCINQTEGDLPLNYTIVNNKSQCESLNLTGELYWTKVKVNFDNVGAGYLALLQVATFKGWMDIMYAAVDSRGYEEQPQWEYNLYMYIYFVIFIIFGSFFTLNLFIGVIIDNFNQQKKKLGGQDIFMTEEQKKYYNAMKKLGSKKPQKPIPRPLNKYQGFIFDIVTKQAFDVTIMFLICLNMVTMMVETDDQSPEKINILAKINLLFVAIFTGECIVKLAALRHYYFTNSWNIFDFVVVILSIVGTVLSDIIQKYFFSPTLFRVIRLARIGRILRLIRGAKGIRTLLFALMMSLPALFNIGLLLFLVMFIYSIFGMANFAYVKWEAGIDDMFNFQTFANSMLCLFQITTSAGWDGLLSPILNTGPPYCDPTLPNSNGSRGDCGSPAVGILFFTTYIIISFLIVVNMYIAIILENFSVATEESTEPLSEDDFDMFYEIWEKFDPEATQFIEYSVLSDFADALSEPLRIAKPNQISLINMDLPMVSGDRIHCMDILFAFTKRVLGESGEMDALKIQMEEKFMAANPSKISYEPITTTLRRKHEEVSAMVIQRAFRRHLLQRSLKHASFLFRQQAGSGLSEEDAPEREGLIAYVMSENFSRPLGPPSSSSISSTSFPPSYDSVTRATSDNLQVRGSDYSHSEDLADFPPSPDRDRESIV

in vitro [9] = assay type: in vitro ADME; conditions: human, microsomes, pH 7.4
NLRP3 inflammasome = NLRP3 inflammasome activation after LPS; assay type: cell-based, rat
Summary of the method: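 DRG neurons and NGF-differentiated PC12 cells, with LPS given before or together with test compound. ASC specks: 3% paraformaldehyde 15 min, 0.5% Triton X-100 15 min, 5% BSA 2 h, anti-ASC 1:200 overnight at 4 °C, secondary 1:500 1 h in the dark, DAPI, fluorescence microscopy. Western blot: PVDF, 5% milk 2 h, anti-NLRP3 and anti-caspase-1 1:1000 overnight at 4 °C.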

[10] = Systemic toxicity, subcutaneous injection; assay type: in vivo, rat; conditions: Sprague-Dawley, rat, in vivo, sc
SD rats = experiment: Systemic toxicity, subcutaneous injection; assay type: in vivo, rat; conditions: TI = LD50/ED50, s.c.
[11] = Pharmacokinetics after subcutaneous injection; assay type: in vivo; conditions: male, Sprague-Dawley, rat, plasma, sc, 62.3 mmol/L
rats [12] = experiment: Local anesthetic toxicity, blood biochemistry and organ pathology; assay type: in vivo, rat
Summary of the method: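 Test compound was given in the rat sciatic nerve block model. Rats were killed at 7 and 14 days. Sciatic nerve and surrounding tissue were HE-stained and inflammatory cells counted in equal-sized areas (nerve:surrounding 1:1). Serum ALT, AST, LDH, α-HBDH, CREA and UREA were run on an automatic analyser. Heart, liver and kidney were HE-stained for pathology.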

rats [13] = experiment: CFA-induced chronic plantar inflammatory pain model; assay type: in vivo, rat; conditions: 62.3 mmol/L, 0.2 mL subcutaneous at swollen foot
Summary of the method: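 Male SD rats (6–8 weeks, 250–300 g) under 1%–3% isoflurane had CFA injected into the right foot. Test compound (62.3 mmol/L, 0.2 mL) or equal-volume saline was given s.c. at the swollen site. Electronic von Frey stimulation to the side of the foot every 10 min after onset. Anesthesia failed when the value fell to half the limb-weight-to-baseline difference or below.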

DRG neurons = experiment: LPS-induced ROS production, cytoplasmic mtDNA release, 8-OHdG; assay type: cell-based, rat; conditions: PC12 cells
[14] = system: NaV currents in rat trigeminal neuron (TG) neurons; experiment: Whole-cell patch clamp, sodium current in TG neurons; assay type: cell-based
[15] = system: NaV currents in rat dorsal root ganglion (DRG) neurons; experiment: Whole-cell patch clamp, sodium current in DRG neurons; assay type: cell-based
Summary of the method: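 Male rat DRG neurons (180–200 g donors) were dissociated with collagenase IV (2 mg/mL) then trypsin (10 mg/mL) for 30 min, plated on poly-L-lysine and grown in Neurobasal with FBS and B27. Whole-cell voltage clamp used 3–4 MΩ electrodes. I/V steps ran from −90 to +40 mV in 10 mV increments, 50 ms each.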

## CCCCN1CCN(C(C)C(=O)Nc2c(C)csc2C(=O)OC)CC1 (centres unmarked) [AT-17, Methyl 3-(2-(4-butylpiperazin-1-yl)propanamido)-4-methylthiophene-2-carboxylate]
Rats [1]
  subcutaneous infiltration duration: 400 min
Rats [2]; extensor postural thrust
  motor block duration: 260 min
Rats [2]; hotplate test
  duration of effective sensory blockade: 200 min
Rats [3]
  face grooming frequency: significantly lowered
Rats [3]; compared with AT
  recovery in body weight and food intake: more pronounced recovery
In vitro [4]
  half-life: 1.03 h
Rats [5]
  anesthesia result in acute inflammation model through plantar incision: improved results
hERG channel
  inhibition at 100 μM/L: 38%
IL-1β, IL-6, TNFα
  inflammatory factors (IL-1β, IL-6, TNFα) expression: significantly inhibited
[6]
  LD50: 43.5 mg/kg
Rats [7]
  weight loss and pain-related decreases in food intake: more effective
Rats [8]
  weight loss and food intake: significantly mitigating
NaV1.5
  k′ NaV1.5: 22.4
In vitro [9]
  half-life: 1.25 h
NLRP3 inflammasome; DRG neurons, PC12 cells
  LPS-induced ASC speck formation: inhibits
NLRP3 inflammasome; LPS, acute and chronic conditions
  NLRP3, ASC, and pro-Casp1 expression: modestly reduced
[10]
  LD50 at 24 h: 424 mg/kg
SD rats
  TI: 149.17
[11]
  AUC(0-t): 5550 ng·h/mL
  Tmax: 1 h
  half-life: 0.823 h
Rats [12]; rats, 7 days and 14 days post-administration
  ALT, AST, LDH, α-HBDH, CREA, UREA levels vs control group: no marked differences
Rats [12]; rats, local administration to the sciatic nerve
  pathological assessment of heart, liver, and kidney vs control group: no significant pathological changes
Rats [12]; sciatic nerve block model, HE, ImageJ
  number of inflammatory cells in tissues compared with AT: significantly lower
Rats [13]
  duration of action (anesthesia) under CFA-induced chronic inflammation: 83.3 min
DRG neurons
  LPS-induced ROS production, cytoplasmic mtDNA release, and 8-OHdG levels: reduced
[14]
  reduction in peak current compared to AT (I‒V relationship): 10.56%
[15]; F-11 rat/mouse fusion cell line, DRG neuron, read-out: IC50 sodium current
  IC50: 31.6 ± 2.07 µM
[15]; rat DRG neurons
  reduction in the peak current compared to AT (I‒V relationship): 36.35%
